Reference: ChEMBL document CHEMBL4513216, “Probing the Open Global Health Chemical Diversity Library for Multistage-Active Starting Points for Next-Generation Antimalarials” (ACS Infect Dis, 2020)

Assay: Toxicity liver stage against HepG2, at 10uM
Format: cell-based
Set-up: test concentration 10 uM, cell line HepG2-A16-CD81EGFP
Conditions: human, HepG2-A16-CD81EGFP cells; read-out: INHIBITION
In short: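 Uninfected HepG2-A16-CD81EGFP cells, 3 × 10^3 per well, 1536-well, plated on prespotted compound at 10 μM final, parasite-free screening media added to match infected plates; puromycin 10 μM positive, DMSO 0.5% negative; run in parallel with 48 h PbLuc assay at 37 °C, 5% CO2; viability by CellTiter-Glo luminescence, normalized to controls.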

Row | Compound | cytotoxicity at 10 µM [%]
1 | O=C(NCCn1cccn1)C1CCC(=O)N(CC2CCCCC2)C1 (centres undefined) | 6.8
2 | c1cc(CNCCc2cn3ccccc3n2)c2c(c1)OCCCO2 | 15.2
3 | COc1ccc(CN[C@@H]2CO[C@H](CNC(=O)N3CCOCC3)[C@H]2O)cc1 | -1.57
4 | COC(=O)c1ccc2nc(CO[C@H]3CN(CC4CC4)C[C@H]3F)[nH]c2c1 | 2.52
5 | CC(C)NC(=O)N1CCN2C(=O)OC[C@H]2C1 | 4.62
6 | O=C(CCn1cccc1)NCc1ccc(CN2CCCCCC2)o1 | -5.2
7 | CCOCCCNC(=O)C1(C)CCC(=O)N1c1ccccc1F (centres undefined) | -4.42
8 | CSc1ccc(C(=O)N2CC(=O)N(CC(C)(C)C)CC(O)C2)cc1 (centres undefined) | 8.6
9 | Cn1nc(CNC(=O)C2CCN(S(C)(=O)=O)CC2)cc1C1CC1 | -2.87
10 | Cc1nc(N2CCCC2)nc2c1CN(C(=O)N(C)C)CC2 | 4.29
11 | COCCC(=O)NCC1Cn2nnc(-c3cccc(F)c3)c2CO1 (centres undefined) | 0.0508
12 | CCCN(CCC)c1ncc(S(=O)(=O)c2ccc(OC)cc2)c(N)n1 | 7.79
13 | O=C(Cn1ccc2ccc(Br)cc21)NC[C@@H]1CCCN2CCCC[C@H]12 | 14.7
14 | CSCc1cccc(S(=O)(=O)N2CCCCC2)c1 | 6.61
15 | Cc1cc(N)n(-c2ccc3nnc(C)n3n2)n1 | 5.89
16 | COCCCNC(=O)c1cc(C(C)C)nc(N2CCCCCC2)n1 | 9.15
17 | CNC(=O)C1CN(C)CCN(C(=O)CCn2nnc3ccccc32)C1 (centres undefined) | 2.71
18 | CC(=O)N1CCCC(c2ccc(Cc3ccccc3)cn2)C1 (centres undefined) | -20.6
19 | CCCn1ncc(CN2C[C@@H]3CCCN3C[C@H]2CCSC)c1C | -11.2
20 | CC(C)S(=O)(=O)N1CCC(c2[nH]ncc2S(C)(=O)=O)C1 (centres undefined) | -21.5
21 | CN(C)c1cncc(C2CCN(CC3(O)CCCCC3)CC2)n1 | -30
22 | CC(=O)NC(Cc1c[nH]c2cc(F)ccc12)C(=O)Nc1nonc1C (centres undefined) | -9.93

Row | Compound | cytotoxicity at 10 µM [%]
23 | CCOC(C)C(=O)NCc1cccc(CN2CCCCCC2)c1 (centres undefined) | 15.5
24 | CC(C)OCCS(=O)(=O)N1CCN(Cc2ccco2)CC1 | -11.3
25 | COc1ccc2c(c1)CCCN(C(=O)NCC1CCCO1)C2 (centres undefined) | 1.06
26 | Cc1ccc(C(=O)NCC(O)c2ccc(Cl)s2)c(=O)[nH]1 (centres undefined) | -20.7
27 | CSc1ccsc1C(=O)NC(Cc1ccccc1)C(N)=O (centres undefined) | -5.24
28 | CCN(CC)c1ccc(CNC(=O)c2cnc(C)cn2)cn1 | 6.21
29 | Cc1cc(S(=O)(=O)N2CCCc3ccccc32)sc1C(=O)O | -13.5
30 | COC(=O)CNC(=O)c1cccc(C(=O)N(C)c2ccccc2)c1 | 6.93
31 | CCSc1cc(C(=O)NCCc2nnc(-c3ccco3)[nH]2)ccn1 | 6.14
32 | COC(=O)c1ccoc1CN(C)Cc1ccccc1 | 3.3
33 | Cc1ccc(C(=O)N(C)Cc2ccc(Br)s2)c(=O)[nH]1 | 5.02
34 | CC(C)c1nc2c(n1C)CCN(CC(=O)NCc1ccccn1)C2 | -8.52
35 | Cc1noc(C)c1CN(Cc1ccccc1)C(C)CN1CCOCC1 (centres undefined) | 7.97
36 | CC(=O)N(C)c1nc(CN2CCN(Cc3nccn3C)CC2)cs1 | 8.82
37 | Cc1ccc2c(c1)C(NCc1ncnn1C)CC2 (centres undefined) | 6.32
38 | CN1CCC(CNC(=O)c2ccc(O)nc2)c2ccccc21 (centres undefined) | 13.9
39 | CCN1CCN(CCCNC(=O)c2cc3ccc(C)cc3nc2C)CC1 | 5.33
40 | CCc1c(C)nc2ccccc2c1N1CCC(NC(C)=O)CC1 | 11.2
41 | CCN(CC)C(=O)CN(C)Cc1nc2c(cnn2C)c(=O)[nH]1 | -0.958
42 | O=S(=O)(c1ccccc1)N1CCCN(CCCn2ccnc2)CC1 | -9.17
43 | O=C(NCCCn1ccnc1)N1CCCC1c1ccncc1 (centres undefined) | 25.4
44 | Cc1cccc(C(=O)N(C)Cc2cc(Br)cs2)n1 | -5.1

Row | Compound | cytotoxicity at 10 µM [%]
45 | O=C1N(c2ccsc2)CCC12CCCN(c1ncc(F)cn1)C2 (centres undefined) | -105
46 | O=C(C1=CCCC1)N1C[C@@H]2COC[C@]2(COCC2CC2)C1 | -96.2
47 | CS(=O)(=O)N1CCC(c2nnc3ccc(C(=O)NC4CCC4)cn23)C1 (centres undefined) | 3.6
48 | CN(C)C(=O)COC1COC2(CCN(S(C)(=O)=O)CC2)C1 (centres undefined) | -1.08
49 | Nc1ccnc(N2C[C@H](O)[C@@H](N3CCN(c4ccccn4)CC3)C2)n1 | 6.7
50 | CN(C)Cc1csc(-c2nccn2Cc2ccc(C(=O)O)cc2)c1 | -1.3
51 | CCC[C@H]1CN(Cc2ccc3c(c2)OCCO3)C[C@@H]1NC(=O)COC | -4.19
52 | COc1ccc2[nH]cc(C(=O)N3CC[C@H](CO)[C@@H](O)C3)c(=O)c2c1 | 1.26
53 | C=C(C)COc1cccc(CNC(COC)c2ccnn2C)c1 (centres undefined) | -3.57
54 | CCC[C@@H]1CN(Cc2ccc(C(F)(F)F)nc2)C[C@H]1C(=O)O | 0.425
55 | O=S(=O)(N1CCOCC1)N1CCOC(CCCc2ccccc2)C1 (centres undefined) | -8.79
56 | Cc1cccc2c1nc(CCO)n2-c1ccc(C(=O)N2CCOCC2)o1 | 3.69
57 | CCC(Nc1ncnc2sc(C(=O)O)c(C)c12)c1ccnn1C (centres undefined) | 0.512
58 | CC(=O)c1cc(C(=O)N2CCC(CC(C)C)C2)c(=O)[nH]c1C (centres undefined) | 4.4
59 | CSCc1noc(CN2CCCCC2CCc2ccc(O)cc2)n1 (centres undefined) | -1.58
60 | CCc1[nH]c2c(CNc3nccc(N)n3)cc(C)cc2c1C | 3.4
61 | O=C(O)[C@@H]1CN(Cc2ccc(-c3cc[nH]n3)s2)C[C@H]1C1CC1 | 5.13
62 | CCn1cnnc1CN(C)C(=O)c1cc(COc2cccc(F)c2)[nH]n1 | 12.3
63 | Cc1[nH]c2c(F)cccc2c1CC(=O)N1CCN(C2CCSCC2)CC1 | 4.82
64 | CSCC(=O)N1CCc2nc(C)nc(NCc3ccccc3)c2CC1 | 1.69
65 | CC1=CCN(S(=O)(=O)c2cccc(C(=O)N3CCOCC3)c2)CC1 | 4.9
66 | Cc1ccc(C)c(C(=O)N2CCOC(CCN(C)C)C2)c1 (centres undefined) | -0.63

Row | Compound | cytotoxicity at 10 µM [%]
67 | COCC1(NC(=O)Nc2nc(C)ns2)CCCC1 | 0.512
68 | O=C(NCc1cn2cccnc2n1)C1CC(=O)N(Cc2ccccn2)C1 (centres undefined) | 2.69
69 | CNCCCNc1nc(C2CCCC2)nc2c1cnn2C | 6.63
70 | CN(CC1=CCCN(CCc2ccccn2)C1)C(=O)c1ccco1 | 1.7
71 | CCn1cc(-c2cc(-c3cc(CC(=O)O)cs3)nc(N)c2C#N)c(C)n1 | 1.16
72 | Cc1cc(C(=O)NCCC2CCN(C)CC2)ccc1N(C)S(C)(=O)=O | 5.82
73 | c1ccc(CCNc2ncnc3c2CCN(Cc2c[nH]cn2)CC3)cc1 | 3.16
74 | N#Cc1ccnc(N2CCC(c3nccn3Cc3cscn3)CC2)c1 | -12.4
75 | CS(=O)(=O)NCc1cc2n(n1)CCCN(Cc1cccc(C#N)c1)C2 | -8.33
76 | COc1ccccc1OC1CCN(Cc2cnc(N(C)C)nc2)CC1 | -10.9
77 | CNc1cc(CNC(=O)c2ccccn2)nc(-c2ccncc2)n1 | -2.63
78 | O=C(c1cccs1)N1CCC(O)(CN2CCc3ccccc3C2)C1 (centres undefined) | 1.49
79 | COc1cnc(C2(O)CCN(C(=O)c3ccncc3)CC2)c(OC)n1 | -4.38
80 | CN(C)CC(=O)N1C[C@@H]2CC[C@H](Oc3ccccc3Cl)[C@@H]2C1 | 3.22
81 | c1cc(CN2CCCC2c2noc(C3CC3)n2)on1 (centres undefined) | -0.628
82 | CNS(=O)(=O)c1ccc(CNC(=O)c2cccc(C)n2)cc1 | 7.17
83 | CC(C(=O)N1CCCCCC1)N1CCN(Cc2nccn2C)CC1 (centres undefined) | -5.28
84 | COC(=O)NCCC(=O)NC(C)Cc1cccc(Br)c1 (centres undefined) | -15.8
85 | Cn1cc(CCC(=O)N2CCCN(c3ncccc3C#N)CC2)cn1 | 2.88
86 | CC(C)(C)c1n[nH]c(C2CN(CCc3cccs3)CCO2)n1 (centres undefined) | -7.36
87 | COc1nc(C)cc(C)c1CNC(=O)N(C)Cc1cnn(C)c1 | -4.64
88 | OCCn1cc(CN2CCN(CCOc3ccccc3)CC2)cn1 | -8.43

Row | Compound | cytotoxicity at 10 µM [%]
89 | CCc1nccn1C1CCCN(C(=O)CCc2nccs2)C1 (centres undefined) | -14.3
90 | COc1ccccc1N1CCC(CNCc2cccc(O)c2)C1 (centres undefined) | -9.04
91 | CN(C)c1cc2c(nn1)CCN(C(=O)Cc1noc3ccccc13)C2 | -10.7
92 | CCOc1ccccc1C(CC(=O)Nc1ccccc1F)NC(C)=O (centres undefined) | -15.4
93 | c1cc(CNCC2CNc3ccnn3C2)cc(N2CCCCC2)n1 (centres undefined) | 6.91
94 | O=C(COCc1ccccc1)N1CCCC(n2cncn2)C1 (centres undefined) | -8.6
95 | CC(O)(CN1CCC2(CC1)OCCO2)c1cccc(C(F)(F)F)c1 (centres undefined) | -9.21
96 | COC(=O)COc1cccc(NS(=O)(=O)c2cc(C(=O)O)cs2)c1 | -5.25
97 | CS(=O)(=O)NCc1cncc2c1CCN(C(=O)N1CCCC1)C2 | 12.8
98 | COC1COC2(CCN(Cc3ccccc3C)CC2)C1 (centres undefined) | 2.84
99 | c1ccc(N2CCCC3(CCN(Cc4ccsc4)C3)C2)nc1 (centres undefined) | -14
100 | Cc1cnc(N2CC[C@H]3[C@@H]2CCC(=O)N3c2cccnc2)nc1 | -0.298
101 | COCC(=O)NCc1cc(=O)n2c(n1)CN(CC1CCOC1)CCC2 (centres undefined) | 1.47
102 | CCOCC1c2c(cnn2C)CCN1C(=O)c1cc(C)on1 (centres undefined) | -81.9
103 | CS(=O)(=O)N[C@@H]1CN(C(=O)c2ccccn2)[C@@H]2CCCO[C@@H]21 | 4.3
104 | O=C(NC1CC1)C1=CC2(CCN(CC3CC3)CC2)c2ccccc21 | 3.11
105 | Cc1ccc(CN2CC[C@]3(C[C@H](OCc4ccccn4)CO3)C2)o1 | -0.617
106 | CN(Cc1ccco1)[C@@H]1CN(C(=O)C2CCOCC2)C[C@@H]2CCCO[C@@H]21 | 3.48
107 | COC(=O)CCC(=O)N1CCCC2(CCCN2Cc2cccc(F)c2)C1 (centres undefined) | -104
108 | CN(C)C(=O)NC1COC2(CCN(Cc3ccccc3)CC2)C1 (centres undefined) | 4.14
109 | O=C(c1cnccn1)N1CCCC2(COCCN(CC3CC3)C2)C1 (centres undefined) | 1.39
